Activity calls are given as the source filed them.

Series [1] concerns the target T1, Fatty-acid amide hydrolase 1 (Homo sapiens, UniProt O00519).
T1 sequence (O00519 whole entry): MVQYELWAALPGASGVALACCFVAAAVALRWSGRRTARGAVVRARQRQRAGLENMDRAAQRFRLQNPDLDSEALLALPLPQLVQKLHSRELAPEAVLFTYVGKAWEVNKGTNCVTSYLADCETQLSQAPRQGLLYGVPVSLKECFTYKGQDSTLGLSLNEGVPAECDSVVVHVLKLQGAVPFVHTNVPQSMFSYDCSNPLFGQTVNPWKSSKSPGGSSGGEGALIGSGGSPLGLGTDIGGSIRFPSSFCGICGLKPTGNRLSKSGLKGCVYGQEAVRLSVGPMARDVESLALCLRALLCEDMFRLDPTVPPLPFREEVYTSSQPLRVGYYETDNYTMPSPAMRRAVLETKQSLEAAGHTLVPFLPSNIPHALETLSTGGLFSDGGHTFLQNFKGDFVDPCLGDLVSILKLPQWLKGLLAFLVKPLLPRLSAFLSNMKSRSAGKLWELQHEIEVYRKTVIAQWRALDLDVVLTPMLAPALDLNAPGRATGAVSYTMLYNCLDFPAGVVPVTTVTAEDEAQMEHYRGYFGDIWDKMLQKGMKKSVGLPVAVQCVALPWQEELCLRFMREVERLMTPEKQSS
The series is described as follows: Inhibition of human recombinant MBP-tagged FAAH expressed in Escherichia coli cells using AAMCA as substrate incubated for 15 mins followed by substrate addition and measured after every 20 mins for 4 hrs by fluorescence based assay. The procedure, abridged: (§1)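 Fluorescent enzyme assay in throughput format. Human recombinant FAAH or purified rat FAAH used arachidonoyl 7-amino-4-methylcoumarin amide as substrate; human recombinant MGL was run by a similar fluorometric procedure.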

Series [2] concerns the target T2, Fatty-acid amide hydrolase 1 (Rattus norvegicus, UniProt P97612).
T2 sequence (P97612 whole entry): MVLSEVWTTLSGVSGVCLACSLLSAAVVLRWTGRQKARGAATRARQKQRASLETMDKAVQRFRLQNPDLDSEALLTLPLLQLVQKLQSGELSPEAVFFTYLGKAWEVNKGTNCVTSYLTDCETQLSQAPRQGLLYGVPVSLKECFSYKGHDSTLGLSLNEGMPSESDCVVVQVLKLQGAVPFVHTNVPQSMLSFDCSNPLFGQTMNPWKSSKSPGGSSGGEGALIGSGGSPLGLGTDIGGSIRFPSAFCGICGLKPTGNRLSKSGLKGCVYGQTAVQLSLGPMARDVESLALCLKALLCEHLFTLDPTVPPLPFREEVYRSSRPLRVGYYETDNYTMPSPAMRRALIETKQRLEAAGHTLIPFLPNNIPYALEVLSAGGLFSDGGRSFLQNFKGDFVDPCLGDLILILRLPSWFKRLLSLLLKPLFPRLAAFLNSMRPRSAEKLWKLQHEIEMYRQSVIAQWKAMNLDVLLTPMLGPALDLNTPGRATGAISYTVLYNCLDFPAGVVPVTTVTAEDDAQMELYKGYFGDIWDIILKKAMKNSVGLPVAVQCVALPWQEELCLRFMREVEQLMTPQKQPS
The series is described as follows: Inhibition of rat recombinant His/GST-tagged FAAH expressed in Escherichia coli cells using AAMCA as substrate incubated for 15 mins followed by substrate addition and measured after every 20 mins for 4 hrs by fluorescence based assay. In outline: as §1

A further series deals with T3, Monoglyceride lipase (Homo sapiens, UniProt Q99685).
T3 sequence (Q99685 whole entry): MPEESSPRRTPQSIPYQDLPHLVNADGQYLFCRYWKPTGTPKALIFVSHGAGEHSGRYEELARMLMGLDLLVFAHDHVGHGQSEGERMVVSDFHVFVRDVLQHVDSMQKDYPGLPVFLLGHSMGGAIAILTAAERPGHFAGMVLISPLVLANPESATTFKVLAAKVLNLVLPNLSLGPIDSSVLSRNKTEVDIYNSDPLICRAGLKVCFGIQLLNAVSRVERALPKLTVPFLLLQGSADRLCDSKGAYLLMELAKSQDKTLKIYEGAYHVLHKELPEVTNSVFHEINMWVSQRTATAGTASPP
Kind of series: Inhibition of human recombinant His-tagged MGL expressed in Escherichia coli BL21 DE3 cells using AHMMCE as substrate preincubated with enzyme for 15 mins followed by substrate addition and measured after every 15 mins for 3 hrs by fluorescence based assay. The procedure, abridged:
as §1

Series [3] can be described thus: Stability in human liver microsomes assessed as half life. In kind it is ADME, Microsome. The procedure, abridged: (§2)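 Stability assessed as half-life in human, rat and mouse plasma and gastric fluid, and in human, rat and mouse liver microsomal preparations.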
A general note: Liver microsomes are vesicles of endoplasmic reticulum, rich in cytochrome P450 enzymes.

Series [4] can be described thus: Stability in rat liver microsomes assessed as half life. Format: ADME, Microsome. The procedure, abridged: as §2
Series [5] in a line: Stability in mouse liver microsomes assessed as half life. In kind it is ADME, Microsome. The procedure, abridged: as §2
Series [6] in a line: Stability in human plasma assessed as half life. Format: ADME, cell-free. The procedure, abridged:
as §2

Series [7] is described as follows: Stability in rat plasma assessed as half life. Format: ADME, cell-free. In outline: as §2
Series [8] in a line: Stability in mouse plasma assessed as half life. Format: ADME, cell-free. In outline:
as §2

Series [9] can be described thus: Stability in human gastric fluid assessed as half life. In kind it is ADME, tissue-based, Gastric juice. In outline: as §2
The nature of series [10]: Stability in rat gastric fluid assessed as half life. In kind it is ADME, tissue-based, Gastric juice. The procedure, abridged:
as §2

A short description of series [11]: Stability in mouse gastric fluid assessed as half life. In kind it is ADME, tissue-based, Gastric juice. The procedure, abridged: as §2
For series [12], the species on record is Homo sapiens. Kind of series: Selectivity ratio of IC50 for human recombinant His-tagged MGL expressed in Escherichia coli BL21 DE3 cells to IC50 for human recombinant MBP-tagged FAAH expressed in Escherichia coli cells by fluorescence based assay.
Series [13] is filed under the species Homo sapiens. The series is described as follows: Selectivity ratio of IC50 for human full length ABHD6 expressed in Escherichia coli cells to IC50 for human recombinant MBP-tagged FAAH expressed in Escherichia coli cells by fluorescence based assay.
In series [14] the target is Cannabinoid receptor 1 (Rattus norvegicus) (UniProt P20272). The series is described as follows: Displacement of [3H]CP55940 from CB1 receptor in rat brain by competition-equilibrium binding analysis. In kind it is tissue-based. In outline: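 Rat brain membranes as CB1 source; competition-equilibrium binding against [3H]CP-55,940.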
Target sequence in this assay (P20272 whole entry): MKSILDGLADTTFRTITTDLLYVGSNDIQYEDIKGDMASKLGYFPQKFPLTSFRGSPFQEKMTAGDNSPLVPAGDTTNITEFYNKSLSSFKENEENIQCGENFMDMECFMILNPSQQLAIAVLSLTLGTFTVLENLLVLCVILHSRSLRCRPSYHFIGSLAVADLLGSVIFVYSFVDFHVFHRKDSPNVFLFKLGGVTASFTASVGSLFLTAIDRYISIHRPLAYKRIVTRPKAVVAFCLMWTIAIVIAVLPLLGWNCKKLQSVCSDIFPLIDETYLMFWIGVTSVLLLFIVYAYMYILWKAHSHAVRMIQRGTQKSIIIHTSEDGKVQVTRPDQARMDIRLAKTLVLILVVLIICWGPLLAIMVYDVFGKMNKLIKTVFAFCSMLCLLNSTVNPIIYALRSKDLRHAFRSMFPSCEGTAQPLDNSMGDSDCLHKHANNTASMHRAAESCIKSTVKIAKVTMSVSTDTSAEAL
(In general: Loss of bound radioactivity is the signal in a displacement assay; it reports binding, not function.)

Series [15] addresses Cannabinoid receptor 2 (Mus musculus) (UniProt P47936). Kind of series: Displacement of [3H]CP55940 from mouse CB2 receptor expressed in HEK293 cells by competition-equilibrium binding analysis. Format: cell-based. The procedure, abridged: (§3)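 HEK293 cell membranes expressing mouse or human CB2; competition-equilibrium binding against [3H]CP-55,940.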
Series [16] deals with Cannabinoid receptor 2 (Homo sapiens) (UniProt P34972). The series is described as follows: Displacement of [3H]CP55940 from human CB2 receptor expressed in HEK293 cells by competition-equilibrium binding analysis. In kind it is cell-based. In outline:
as §3

A short description of series [17]: Selectivity ratio of IC50 for human recombinant His-tagged MGL expressed in Escherichia coli BL21 DE3 cells to IC50 for rat recombinant His/GST-tagged FAAH expressed in Escherichia coli cells by fluorescence based assay.
Series [18] is described as follows: Selectivity ratio of IC50 for human full length ABHD6 expressed in Escherichia coli cells to IC50 for rat recombinant His/GST-tagged FAAH expressed in Escherichia coli cells by fluorescence based assay.
The target in series [19] is Cannabinoid receptor 1 (Rattus norvegicus) (UniProt P20272). Kind of series: Displacement of [3H]CP55940 from CB1 receptor in rat brain by competition-equilibrium binding analysis.
Target sequence in this assay (P20272 whole entry, looked up): as the sequence (P20272 whole entry) above

Chain of Cannabinoid receptor 2 (Mus musculus) (P47936 whole entry): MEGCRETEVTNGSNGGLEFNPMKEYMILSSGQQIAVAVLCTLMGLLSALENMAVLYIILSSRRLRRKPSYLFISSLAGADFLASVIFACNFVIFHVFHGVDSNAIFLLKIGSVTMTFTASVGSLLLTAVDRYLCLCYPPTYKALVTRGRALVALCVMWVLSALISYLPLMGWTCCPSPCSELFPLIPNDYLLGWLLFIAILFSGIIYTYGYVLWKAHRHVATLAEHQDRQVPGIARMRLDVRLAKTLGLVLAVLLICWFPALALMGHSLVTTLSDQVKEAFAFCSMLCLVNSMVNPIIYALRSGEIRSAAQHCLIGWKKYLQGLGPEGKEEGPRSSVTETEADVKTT
Chain of Cannabinoid receptor 2 (Homo sapiens) (P34972 whole entry): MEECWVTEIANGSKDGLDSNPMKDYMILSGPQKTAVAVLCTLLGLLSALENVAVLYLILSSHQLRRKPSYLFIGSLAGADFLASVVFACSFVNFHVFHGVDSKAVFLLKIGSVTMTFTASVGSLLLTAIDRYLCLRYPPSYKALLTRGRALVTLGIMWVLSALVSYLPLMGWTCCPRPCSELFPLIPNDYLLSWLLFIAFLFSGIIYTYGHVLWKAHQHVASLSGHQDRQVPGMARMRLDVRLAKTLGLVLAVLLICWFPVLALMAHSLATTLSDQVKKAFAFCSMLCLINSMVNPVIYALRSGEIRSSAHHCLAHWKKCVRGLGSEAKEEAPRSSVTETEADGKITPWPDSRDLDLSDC

`O=C(Oc1cccc(N2CCS(=O)(=O)CC2)c1)N1CCC(c2ccccc2)CC1`: the IC50 in [1] was 8 nM; in [2] it was 6 nM; at Monoglyceride lipase it was above 1000 nM. The half-life is 15 to 25 min in series [3]; 15 to 25 min in series [4]; 15 to 25 min in series [5]; above 60 min in series [6]; above 60 min in series [7]; above 60 min in [8]. The half-life in series [9], in series [10] and in series [11] was above 60 min each time. Besides, the Ratio IC50 (in the series filed under Homo sapiens [12]; in the series filed under Homo sapiens [13]; in series [17]; in series [18]) was above 1000 each time. The result in [14], in series [15], in series [16] and in series [19] was inactive.

Turning to `O=C(Oc1cccc(N2CCCCC2)c1)N1CCC(c2ccc(F)cc2)CC1`, the IC50 was 40 nM in [1], 6.8 nM in [2] and above 1000 nM at Monoglyceride lipase. Also, the half-life in [3] is 15 to 25 min; in series [4], 15 to 25 min; in [5] it was 15 to 25 min; in [6], above 60 min; in series [7] it was above 60 min; in series [8] it was above 60 min. The half-life in series [9], in series [10] and in series [11] was above 60 min each time. Besides, the Ratio IC50 (in the series filed under Homo sapiens [12]; in the series filed under Homo sapiens [13]; in series [17]; in [18]) was above 1000 throughout. The result in [14], in series [15], in [16] and in series [19] was inactive.

Regarding `O=C(Oc1cccc(N2CCS(=O)(=O)CC2)c1)N1CCN(Cc2cccc(Oc3ccccc3)c2)CC1`, the results for the concentration for half-maximal inhibition (IC50) (in series [1]; in series [2]; at Monoglyceride lipase) were 2.3 nM, 2.2 nM and above 1000 nM, respectively. The half-life in series [3] was 15 to 25 min; in [4] it was 15 to 25 min; in [5], 15 to 25 min; in series [6] it was above 60 min; in [7], above 60 min; in [8], above 60 min. The half-life in series [9], in [10] and in series [11] was above 60 min throughout. In addition, the Ratio IC50 (in the series listed under Homo sapiens [12]; in the series listed under Homo sapiens [13]; in series [17]; in series [18]) was above 1000 in each case. The outcome in series [14], in [15], in series [16] and in series [19] was inactive.

Regarding `O=C(Oc1cccc(N2CCS(=O)(=O)CC2)c1)N1CCC(c2ccc(OC(F)(F)F)cc2)CC1`, the IC50 is 3.7 nM in series [1], 4 nM in [2] and above 1000 nM on Monoglyceride lipase. Besides, the half-life was 15 to 25 min in series [3]; 15 to 25 min in [4]; 15 to 25 min in series [5]; above 60 min in [6]; above 60 min in [7]; above 60 min in series [8]. The half-life in [9], in series [10] and in series [11] was above 60 min each time. The Ratio IC50 (in the series filed under Homo sapiens [12]; in the series filed under Homo sapiens [13]; in series [17]; in [18]) was above 1000 each time. The outcome in series [14], in series [15], in [16] and in series [19] was inactive.

Take `CC1CN(c2ccccc2)CCN1C(=O)Oc1cccc(N2CCS(=O)(=O)CC2)c1` (stereo not given): the results for the IC50 (in [1]; in series [2]; at Monoglyceride lipase) were 2.6 nM, 5.5 nM and above 1000 nM, respectively. The half-life in series [3] was 15 to 25 min; in series [4], 15 to 25 min; in series [5], 15 to 25 min; in [6], above 60 min; in [7] it was above 60 min; in [8] it was above 60 min. Besides, the half-life in [9], in series [10] and in [11] was above 60 min in each case. For the same compound, the Ratio IC50 (in the series listed under Homo sapiens [12]; in the series listed under Homo sapiens [13]; in [17]; in series [18]) was above 1000 in each case. Besides, the result in series [14], in [15], in [16] and in series [19] was inactive.

With `CN1CCN(c2cccc(OC(=O)N3CCC(c4ccc(F)cc4)CC3)c2)CC1`, the IC50 is 33.2 nM in [1], 9.4 nM in series [2] and above 1000 nM on Monoglyceride lipase. Further, the half-life is 15 to 25 min in series [3]; 15 to 25 min in series [4]; 15 to 25 min in series [5]; above 60 min in series [6]; above 60 min in series [7]; above 60 min in [8]. The half-life in series [9], in series [10] and in [11] was above 60 min each time. For the same compound, the Ratio IC50 (in the series listed under Homo sapiens [12]; in the series filed under Homo sapiens [13]; in [17]; in [18]) was above 1000 in each case. Besides, the result in series [14], in series [15], in series [16] and in series [19] was inactive.

The term IC50 denotes the concentration that gives 50% inhibition. As usually defined, the half-life is the time needed for the level to fall by half in the phase considered.
